Measurements: article PMC7689742 (Clinical Pharmacology and Therapeutics, 2020)
In brackets after ≈: the same amount, converted by molar mass. Several values for one entry are separate records, joined by “and”; a condition that tells them apart may be missing. Identical values can stand only once. Like-named read-outs stand apart in the source and are kept apart here.

What was measured:
[1] = 1:1 complex with HP‐β‐CD; cited from earlier work
[2] = Determination of the binding constant; format: physicochemical; settings: for k complex (M^−1) / k complex: 1:1 complex with HP‐β‐CD, source Internal data
[3] = Itraconazole clinical DDI study, fenebrutinib PK in healthy subjects; format: in vivo, human
In short: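 Single oral 100 mg test-compound dose on Day 1; after a 3-day washout, inhibitor 200 mg oral solution once daily Days 4–9, with co-dosed 100 mg test compound Day 10 and one more inhibitor dose Day 11. Overnight fast, 240 mL water, food withheld 4 h post-dose. Plasma sampled predose to 48 h on Days 1 and 10. Mixed-model least-squares means, 90% CI of difference.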

[4] = Determination of the binding constant; format: physicochemical; settings: aqueous, 48 hours, ambient
In short: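 Excess test compound was added to sealed glass vials of aqueous α-cyclodextrin or HP-β-CD at several concentrations. Vials were shaken 48 h at ambient conditions to equilibrate, then centrifuge-filtered to remove solids. Dissolved compound was quantified by HPLC with diode array detection. k_complex = [complex]/([intrinsic solubility]·[free cyclodextrin]).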

MDCK cell monolayer = experiment: Permeability across an MDCK cell monolayer; format: in vitro ADME, canine; settings: HP‐β‐CD:fenebrutinib molar ratio 1.56 (266 mg HP‐β‐CD)
In short: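 MDCK cells with canine Mdr1 knocked out by CRISPR-Cas9 were grown 5 days on 1 µm pore polyester inserts. Monolayers were equilibrated 20 min at 37°C in HBSS with 10 mM Hepes, pH 7.4. Donor held 20 µM test compound, 50 µM lucifer yellow and 0–20% w/v HP-β-CD. Apical-to-basolateral receivers were sampled at 30, 60 and 90 min. Quantitation was by LC-MS/MS; Papp = (dQ/dt)/(A·C0).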

[5] = Pharmacokinetic study in pentagastrin‐pretreated dogs with or without HP‐β‐CD; format: in vivo, dog; settings: for AUC 0‐∞ / Fenebrutinib recovered in feces / Cmax / Tmax: 100 mg tablets; for Cmax / Tmax: male, beagle, dog, plasma, po, 100 mg
In short: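 Fasted male beagles got intramuscular pentagastrin at 6 µg/kg about 30 min before dosing. They then had oral gavage of pH 2 water (control) or HP-β-CD in pH 2 water (0.8, 2 or 8 g total), each plus water to 250 mL, followed by two 50 mg tablets (n = 4/group). Plasma was sampled 5 min–24 h and assayed by LC-MS/MS (LLOQ 1.02 ng/mL). Cumulative fecal recovery was measured. Groups were compared by one-way ANOVA with Bonferroni's test.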

GastroPlus human model = settings: for clearance: both, human, plasma, oral
[6] = Physiochemical properties used for fenebrutinib
[7] = both, human, plasma, po, 100 mg
[8] = two‐compartment model fit to control group
[9] = dog model, from intravenous PK data

In the case of Clc1ccc(COC(Cn2ccnc2)c2ccc(Cl)cc2Cl)cc1 (stereo not drawn) [Econazole], the “k complex” value [1] is listed as 180 M⁻¹.
In the case of O=C(O)c1cc(-c2ccc(F)cc2F)ccc1O [Diflunisal], the “k complex (M^−1)” value [2] is reported as 1,600 M^−1.
For CCn1cc(C(=O)O)c(=O)c2cc(F)c(N3CCNCC3)cc21 [Norfloxacin], the “k complex” value [2] was 5 M⁻¹.
In the case of CN1C(=O)CN=C(c2ccccc2F)c2cc([N+](=O)[O-])ccc21 [Flunitrazepam], the “k complex (M^−1)” value [1] is given as 1,100 M^−1.
In the case of Clc1ccc(COC(Cn2ccnc2)c2ccc(Cl)cc2Cl)c(Cl)c1 (stereo not drawn) [Miconazole], the “k complex” value [1] is listed as 260 M⁻¹.
In the case of Cc1nnc2n1-c1ccc(Cl)cc1C(c1ccccc1)=NC2 [Alprazolam], the “k complex” value [1] is given as 250 M⁻¹.
For C[C@H]1CN(C2COC2)CCN1c1ccc(Nc2cc(-c3ccnc(N4CCn5c(cc6c5CC(C)(C)C6)C4=O)c3CO)cn(C)c2=O)nc1 [Fenebrutinib], the “AUC0–24h” value ([3]; 100 mg fenebrutinib oral alone, healthy subjects) was 1.11 ± 0.359 µg/h/mL, the “AUC0–24h” value ([3]; 100 mg fenebrutinib with 200 mg itraconazole oral solution (steady state)) was 2.45 ± 0.588 µg/h/mL and the Cmax [3, 7] was 221 ± 82.5 ng/mL. The Tmax [3, 7] was 1.56 ± 0.629 h, the half-life [3, 7] was 8.26 ± 2.33 h and the “k complex (M^−1)” value [2] was 200,000 M^−1. The “k complex with HP‐β‐CD” value ([2]; aqueous, 48 hours, ambient) was 2 × 10^5 M^−1 and ~ 2 × 10^5 M^−1, the “k complex with α‐CD” value [4] was 4,000 M^−1 and the “reduction in P app” value (MDCK cell monolayer) was roughly 2 fold. For the same molecule, the “AUC 0‐∞” value ([5]; HP‐β‐CD 0 g) was 28.9 ± 6.98 µg/h/mL, the “Fenebrutinib recovered in feces” value ([5]; HP‐β‐CD 0 g) was 3.48 ± 0.681 mg and the “AUC 0‐∞” value ([5]; HP‐β‐CD 0.8 g) was 17.4 ± 6.92 µg/h/mL. For the same molecule, the “Fenebrutinib recovered in feces” value ([5]; HP‐β‐CD 0.8 g) was 11.2 ± 2.39 mg, the “AUC 0‐∞” value ([5]; HP‐β‐CD 2 g) was 8.38 ± 1.94 µg/h/mL and the “Fenebrutinib recovered in feces” value ([5]; HP‐β‐CD 2 g) was 15.6 ± 8.99 mg. The “AUC 0‐∞” value ([5]; HP‐β‐CD 8 g) was 4.46 ± 2.07 µg/h/mL, the “Fenebrutinib recovered in feces” value ([5]; HP‐β‐CD 8 g) was 22.7 ± 7.76 mg and the “increase of recovery in feces vs control” value ([5]; HP‐β‐CD 0.8 g) was roughly 3 fold. The “AUC decrease vs control” value ([5]; HP‐β‐CD 2 g) was roughly 3.5 fold, the “Cmax decrease vs control” value ([5]; HP‐β‐CD 2 g) was roughly 3.5 fold and the “increase of recovery in feces vs control” value ([5]; HP‐β‐CD 2 g) was roughly 4.5 fold. The “AUC decrease vs control” value ([5]; HP‐β‐CD 8 g) was “about 7 fold”, the “increase of recovery in feces vs control” value ([5]; HP‐β‐CD 8 g) was “about 6.5 fold” and the Cmax ([5]; HP‐β‐CD 0 g) was 3940 ± 225 ng/mL. It also gave a Cmax ([5]; HP‐β‐CD 0.8 g) of 2090 ± 243 ng/mL, a Cmax ([5]; HP‐β‐CD 2 g) of 1110 ± 142 ng/mL and a Cmax ([5]; HP‐β‐CD 8 g) of 447 ± 204 ng/mL. For the same molecule, the Tmax ([5]; HP‐β‐CD 0 g) was 0.875 ± 0.25 h, the Tmax ([5]; HP‐β‐CD 0.8 g) was 1.38 ± 1.11 h and the Tmax ([5]; HP‐β‐CD 2 g) was 2 ± 1.15 h. The Tmax ([5]; HP‐β‐CD 8 g) was 3 h, the clearance (GastroPlus human model) was 19.2 mL/min/kg and the clearance (GastroPlus human model; 100 mg) was 35 mL/min/kg. The “reduction of systemic clearance in the presence of itraconazole” value (GastroPlus human model; residual method on elimination phases) was “approximately 45%”, the “transfer rate constant from the central to peripheral compartment” value (GastroPlus human model; [8]) was 0.5 h⁻¹ and the “transfer rate constant from the peripheral to central compartment” value (GastroPlus human model; [8]) was 0.19 h⁻¹. For the same molecule, the “transfer rate constant from the central to peripheral compartment” value (GastroPlus dog model; [9]) was 0.08 h⁻¹, the “transfer rate constant from the peripheral to central compartment” value (GastroPlus dog model; [9]) was 0.2 h⁻¹ and the clearance (GastroPlus dog model; dog, plasma, iv) was 6 mL/min/kg. For the same molecule, the “particle size distribution median diameter (D50)” value [6] was 12 µm, the solubility ([6]; pH 2.3) was 36000 µg/mL (≈ 54200 µM) and the solubility ([6]; pH 6.5, fassif) was 9 µg/mL (≈ 13.5 µM). For the same molecule, the solubility ([6]; pH 7.8, aqueous buffer) was 0.1 µg/mL (≈ 0.15 µM).
In the case of Cc1cc(NS(=O)(=O)c2ccc(N)cc2)no1 [Sulfamethoxazole], the “k complex” value [1] is listed as 360 M⁻¹.
For C[C@]12C=CC(=O)C=C1CC[C@@H]1[C@@H]2[C@@H](O)C[C@@]2(C)[C@H]1CC[C@]2(O)C(=O)CO [Prednisolone], the “k complex” value [1] is listed as 958 M⁻¹.
For Cc1ccc(-c2cc(C(F)(F)F)nn2-c2ccc(S(N)(=O)=O)cc2)cc1 [Celecoxib], the “k complex (M^−1)” value [2] was 3,000 M^−1.
In the case of CC[C@@]1(O)C(=O)OCc2c1cc1n(c2=O)Cc2cc3ccccc3nc2-1 [Camptothecin], the “k complex” value [1] is given as 184 M⁻¹.
For C[C@]12CCC(=O)C=C1CC[C@@H]1[C@@H]2[C@@H](O)C[C@@]2(C)[C@H]1CC[C@]2(O)C(=O)CO [Hydrocortisone], the “k complex (M^−1)” value [1] is given as 1,900 M^−1.
For CN1C(=O)CN=C(c2ccccc2)c2cc(Cl)ccc21 [Diazepam], the “k complex” value [1] is given as 184 M⁻¹.
For COc1ccc2cc([C@H](C)C(=O)O)ccc2c1 [Naproxen], the “k complex” value [1] is listed as 780 M⁻¹.
In the case of Cc1nnc2n1-c1ccc(Cl)cc1C(c1ccccc1Cl)=NC2 [Triazolam], the “k complex” value [1] is given as 200 M⁻¹.
For C[C@]12CC[C@@H]3c4ccc(O)cc4CC[C@H]3[C@@H]1CC[C@@H]2O [Estradiol], the “k complex (M^−1)” value [1] is given as 38,600 M^−1.
For Nc1ccc(S(=O)(=O)Nc2nccs2)cc1 [Sulfathiazole], the “k complex” value [2] was 450 M⁻¹.
For CS(=O)(=O)c1ccc(C2=C(c3ccccc3)C(=O)OC2)cc1 [Rofecoxib], the “k complex” value [2] was 190 M⁻¹.
For C[C@H]1O[C@@H](O[C@H]2[C@@H](O)C[C@H](O[C@H]3[C@@H](O)C[C@H](O[C@H]4CC[C@@]5(C)[C@H](CC[C@@H]6[C@@H]5C[C@@H](O)[C@]5(C)[C@@H](C7=CC(=O)OC7)CC[C@]65O)C4)O[C@@H]3C)O[C@@H]2C)C[C@H](O)[C@@H]1O [Digoxin], the “k complex (M^−1)” value [1] is listed as 6,800 M^−1.
In the case of CC(=O)Nc1nnc(S(N)(=O)=O)s1 [Acetazolamide], the “k complex” value [1] is given as 85 M⁻¹.
For CC/C(=C(/CC)c1ccc(O)cc1)c1ccc(O)cc1 [Diethylstilbestrol], the “k complex (M^−1)” value [1] is given as 59,200 M^−1.
